Columns and labels:
[1] = Antioxidant potential was assessed from reducing activity against 2,2,di-phenyl-1-picrylhydrazyl.
[2] = system: HaCaT; test: Cytotoxic activity (2 uM) was measured by the amount of LDH (mU) release in HaCaT cells.; assay type: functional, Homo sapiens
Method in brief: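 HaCaT cells exposed to test compound at 2 μM; LDH activity (mU) released into the culture medium measured and compared with vehicle control; N = 3.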

[3] = Partition coefficient (logP); assay type: physicochemical; conditions: octanol/water
[4] = system: HaCaT; test: Antiproliferative (inhibition of cell growth) activity against HaCaT cells (human keratinocyte line); assay type: functional, cell-based
Method in brief: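 HaCaT human keratinocytes treated for 48 h. Proliferation assessed by directly counting dispersed cells under a phase-contrast microscope; N = 3, significance versus control at P < 0.01.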

[5] = target: T1, Arachidonate 5-lipoxygenase (Bos taurus, UniProt Q9BEG3); test: 5-LO inhibitory activity was determined by inhibition of LTB4 biosynthesis in bovine polymorphonuclear leukocytes (PMNL); assay type: functional, cell-based
T1 sequence (Q9BEG3 whole entry): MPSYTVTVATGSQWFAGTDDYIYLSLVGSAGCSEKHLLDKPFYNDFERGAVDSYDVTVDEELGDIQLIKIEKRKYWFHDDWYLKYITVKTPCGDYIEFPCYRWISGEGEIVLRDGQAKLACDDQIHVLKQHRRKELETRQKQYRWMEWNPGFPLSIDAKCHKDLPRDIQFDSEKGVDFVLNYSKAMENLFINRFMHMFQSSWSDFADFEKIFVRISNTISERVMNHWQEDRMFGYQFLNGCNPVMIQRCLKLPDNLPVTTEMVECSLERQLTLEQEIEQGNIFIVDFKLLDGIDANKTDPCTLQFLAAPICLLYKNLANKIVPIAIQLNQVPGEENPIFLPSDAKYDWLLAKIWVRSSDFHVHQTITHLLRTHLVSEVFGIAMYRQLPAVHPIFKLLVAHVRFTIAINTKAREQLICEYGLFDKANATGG
Method in brief: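 LTB4 biosynthesis measured in bovine polymorphonuclear leukocytes, with NDGA as the standard inhibitor; N = 3 or more, significance versus control at P < 0.01.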

Row | Structure (SMILES) | kDPPH [1] | LDH [2] | logP [3] | IC50 [4] | IC50 [5]
1 | O=C1C=CC(=O)c2c(O)ccc(O)c21 [NAPHTHAZALIN] | 41.5 M⁻¹ s⁻¹ | 247 mU | 3.7 | 0.7 µM | –
2 | CC(C)=CCc1c(C)cc(O)c2c1Cc1c(CC=C(C)C)c(O)cc(O)c1C2=O | 8.2 M⁻¹ s⁻¹ | – | 6.56 | > 5 µM | 25 µM
3 | c1ccc2cc3ccccc3cc2c1 | – | 131 mU | – | > 5 µM | > 30 µM
4 | c1ccc2c(c1)Cc1ccccc1C2 | – | – | 4.06 | > 5 µM | > 30 µM
5 | O=C(O)c1cc(O)c2c(c1)Cc1cccc(O)c1C2=O | > 100 M⁻¹ s⁻¹ | – | 2.96 | > 5 µM | 3 µM
6 | O=C1c2ccccc2Cc2ccccc21 [ANTHRONE] | < 2 M⁻¹ s⁻¹ | 165 mU | 3.46 | > 5 µM | 2 µM
7 | O=C1C=CC(=O)c2c(O)cccc21 [JUGLONE] | 6.6 M⁻¹ s⁻¹ | 384 mU | – | 0.8 µM | 17 µM
8 | O=C(c1ccccc1O)c1ccccc1O [2,2'-DIHYDROXYBENZPHENONE] | 2.1 M⁻¹ s⁻¹ | – | 2.66 | > 5 µM | > 30 µM
9 | N=C1c2c(O)cccc2Cc2cccc(O)c21 | 2.7 M⁻¹ s⁻¹ | 137 mU | 4.72 | 0.5 µM | > 30 µM
10 | Cc1cc(O)c2c(=O)c3c(O)cc(O)c4c5c(O)cc(O)c6c(=O)c7c(O)cc(C)c8c1c2c(c34)c(c78)c65 [HYPERICIN] | 3.66 M⁻¹ s⁻¹ | 159 mU | 5.02 | 1.7 µM | > 30 µM
11 | CCCCc1ccc2c(c1O)C(=O)c1c(O)cccc1C2 | 6.5 M⁻¹ s⁻¹ | – | 5.89 | > 5 µM | > 30 µM
12 | CC(=O)C1c2cccc(O)c2C(=O)c2c(O)cccc21 | 17.6 M⁻¹ s⁻¹ | 317 mU | 3.49 | 2.6 µM | 18 µM
13 | O=Cc1ccc2c(c1O)C(=O)c1c(O)cccc1C2 | > 100 M⁻¹ s⁻¹ | – | 4.06 | > 5 µM | 6 µM
14 | Nc1cccc2c1C(=O)c1ccccc1C2 | 50.5 M⁻¹ s⁻¹ | – | 2.45 | > 5 µM | 28 µM
15 | O=C1c2ccccc2Cc2c1ccc(O)c2O | > 100 M⁻¹ s⁻¹ | 144 mU | 3.81 | > 5 µM | 4 µM
16 | CN(C)C=C1c2cccc(O)c2C(=O)c2c(O)cccc21 | 16.2 M⁻¹ s⁻¹ | – | 3.18 | 2.1 µM | 21 µM
17 | COC(=O)c1cc(O)c2c(c1)Cc1cccc(O)c1C2=O | > 100 M⁻¹ s⁻¹ | 340 mU | 4.54 | 0.7 µM | > 30 µM
18 | COc1cccc2c1Cc1c(OC)cccc1C2=O | < 2 M⁻¹ s⁻¹ | 137 mU | 3.68 | > 5 µM | 8 µM
19 | O=C1c2ccccc2Cc2ccc(O)c(O)c21 | 41.5 M⁻¹ s⁻¹ | – | 3.19 | 1.9 µM | 4 µM
20 | Nc1cccc2c1Cc1ccccc1C2=O | 15.3 M⁻¹ s⁻¹ | – | 2.46 | > 5 µM | 20 µM
21 | O=C1c2c(O)cccc2C(Cc2ccccc2)(Cc2ccccc2)c2cccc(O)c21 | < 2 M⁻¹ s⁻¹ | 167 mU | 4.33 | > 5 µM | > 30 µM
22 | O=C1c2cccc(O)c2Cc2c(O)cccc21 | < 2 M⁻¹ s⁻¹ | 144 mU | 2.17 | > 5 µM | 4 µM
23 | COc1cccc2c1Cc1c(O)cccc1C2=O | < 2 M⁻¹ s⁻¹ | 141 mU | 2.6 | > 5 µM | –
24 | O=C1c2c(O)cccc2Cc2cccc(O)c21 [ANTHRALIN] | 24.2 M⁻¹ s⁻¹ | 294 mU | – | – | –
25 | O=C1c2c(O)cccc2C(Br)c2cccc(O)c21 | 12.7 M⁻¹ s⁻¹ | – | 3.94 | > 5 µM | > 30 µM
26 | Cc1cc(O)c2c(c1)Cc1cccc(O)c1C2=O | 15.3 M⁻¹ s⁻¹ | 211 mU | 4.8 | 1.5 µM | > 30 µM
27 | COc1cccc2c1C(=O)c1c(cccc1OC)C2 | – | 144 mU | 3.88 | > 5 µM | > 30 µM
28 | CCSC1c2cccc(O)c2C(=O)c2c(O)cccc21 | > 100 M⁻¹ s⁻¹ | – | 2.97 | – | > 30 µM
